# Measurements: ChEMBL document CHEMBL2062401, “New pyrimido[5,4-e]pyrrolo[1,2-c]pyrimidines: synthesis, 2D-QSAR, anti-inflammatory, analgesic and ulcerogenicity studies” (Eur J Med Chem, 2012)
# Tests used:
# Rattus norvegicus [1] = assay: Gastrointestinal toxicity in Wistar albino rat assessed as incidence of stomach ulceration at 0.029 mmol/kg, po followed by another two compound doses in second and third days measured on fourth day post dose by acute ulcerogenicity study; type: organism-based; conditions: in vivo
# Procedure, shortened: (§1)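 Adult Wistar rats of both sexes, 120–150 g, groups of 6, fasted 20 h; oral dose suspended in 1% Tween (vehicle group 1% Tween); fasted 2 h, fed 2 h, fasted 20 h; further doses on days 2 and 3. Scored: % incidence/10, mean ulcers per rat, mean severity score; ulcer index = sum of the three.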
# Rattus norvegicus [2] = assay: Antiinflammatory activity in Wistar albino rat assessed as inhibition of carrageenan-induced paw edema at 0.029 mmol/kg, po dosed 1 hr before carrageenan challenge measured 1 hr post carrageenan-induced inflammation; type: functional
# Procedure, shortened: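 Wistar albino rats of both sexes, 120–150 g, six per group, food withdrawn the day before. Given orally 0.029 mmol/kg in saline with a few drops of Tween 80, by stomach tube, 1 h before subplantar s.c. carrageenan (0.1 ml of 1%) into the right hind paw. Paw thickness measured at 1, 2, 3 and 4 h against baseline. % inhibition = 100 × (1 − Vt/Vc).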
# Rattus norvegicus [3] = assay: Antiinflammatory activity in Wistar albino rat assessed as inhibition of carrageenan-induced paw edema at 0.029 mmol/kg, po dosed 1 hr before carrageenan challenge measured 2 hrs post carrageenan-induced inflammation
# Rattus norvegicus [4] = assay: Antiinflammatory activity in Wistar albino rat assessed as inhibition of carrageenan-induced paw edema at 0.029 mmol/kg, po dosed 1 hr before carrageenan challenge measured 3 hrs post carrageenan-induced inflammation
# Rattus norvegicus [5] = assay: Gastrointestinal toxicity in Wistar albino rat assessed as incidence of stomach ulceration at 0.029 mmol/kg, po; type: organism-based; conditions: in vivo
# Procedure, shortened: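 Rats given single oral dose suspended in saline with few drops Tween 80 (groups of 6); killed under deep ether anaesthesia 5 h after treatment; stomach opened along greater curvature and examined for lesions or bleeding; ulceration expressed as number of rats affected per group.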
# Mus musculus [6] = assay: Analgesic activity in Swiss albino mouse assessed as inhibition of acetic acid-induced writhing at 0.029 mmol/kg. po dosed 1 hr before acetic acid challenge and measured during 30 mins post acetic acid challenge; type: functional
# Procedure, shortened: (§2)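 Swiss albino mice of either sex, 18–22 g, six per group. Oral suspension at 0.029 mmol/kg given 1 h before 0.3 ml of 1% acetic acid i.p. Contractions counted for 30 min, starting 5 min after injection. % protection = (n − n')/n × 100 against control writhing. Potency% = % inhibition of test / % inhibition of indomethacin × 100. Mean ± SEM, ANOVA with post hoc test.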
# Rattus norvegicus [7] = assay: Gastrointestinal toxicity in Wistar albino rat assessed as stomach ulcer index at 0.029 mmol/kg, po followed by another two compound doses in second and third days measured on fourth day post dose by acute ulcerogenicity study; type: organism-based; conditions: in vivo; procedure, shortened: as §1
# Rattus norvegicus [8] = assay: Antiinflammatory activity in Wistar albino rat assessed as inhibition of carrageenan-induced paw edema at 0.029 mmol/kg, po dosed 1 hr before carrageenan challenge measured 4 hrs post carrageenan-induced inflammation
# Mus musculus [9] = assay: Analgesic activity in Swiss albino mouse assessed as inhibition of acetic acid-induced writhing at 0.029 mmol/kg. po dosed 1 hr before acetic acid challenge and measured during 30 mins post acetic acid challenge relative to indomethacin; type: functional; conditions: read-out: INH; procedure, shortened: as §2
# [10] = Lipophilicity, log P of the compound; type: physicochemical; conditions: octanol/water
SMILES,Activity (Rattus norvegicus [1]) [%],inhibition in vivo at 29 µmol/kg (Rattus norvegicus [2]) [%],inhibition in vivo at 29 µmol/kg (Rattus norvegicus [3]) [%],inhibition in vivo at 29 µmol/kg (Rattus norvegicus [4]) [%],Activity (Rattus norvegicus [5]),inhibition in vivo at 29 µmol/kg (Mus musculus [6]) [%],UI (Rattus norvegicus [7]),inhibition in vivo at 29 µmol/kg (Rattus norvegicus [8]) [%],writhing inhibition relative to indomethacin (potency %) at 29 µmol/kg (Mus musculus [9]) [%],logP [10]
COc1ccc2c(c1)c(CC(=O)O)c(C)n2C(=O)c1ccc(Cl)cc1 [INDOMETHACIN],10,57,39,47,Toxic,66.1,14.73,51,–,–
CC(C)=NNC(=O)c1nc2c(c(=O)[nH]1)C1CCCN1C(=O)N2c1ccccc1 (stereo not drawn),–,26,23,35,Non-toxic,58.8,–,36,89,–
O=C(NN=C(c1ccccc1)c1ccccc1)c1nc2c(c(=O)[nH]1)C1CCCN1C(=O)N2c1ccccc1 (stereo not drawn),–,44,51,51,Non-toxic,81.9,–,53,124,5.52
COc1ccc(/C=N/NC(=O)c2nc3c(c(=O)[nH]2)C2CCCN2C(=O)N3c2ccccc2)cc1 (stereo not drawn),–,51,21,44,Non-toxic,71.8,–,47,109,2.76
O=C1CC(O)=NN1C(=O)c1nc2c(c(=O)[nH]1)C1CCCN1C(=O)N2c1ccccc1 (stereo not drawn),–,68,44,49,Non-toxic,61.9,–,65,93.6,0.693
CCOC(=O)C/C(C)=N/NC(=O)c1nc2c(c(=O)[nH]1)C1CCCN1C(=O)N2c1ccccc1 (stereo not drawn),–,45,41,47,Non-toxic,1.17,–,52,1.77,1.28
COc1ccc(/C=N/NC(=O)c2nc3c(c(=O)[nH]2)C2CCCN2C(=O)N3c2ccccc2)cc1O (stereo not drawn),–,18,15,46,Non-toxic,43.8,–,46,66.2,2.42
O=C(O)c1nc2c(c(=O)[nH]1)C1CCCN1C(=O)N2c1ccccc1 (stereo not drawn),–,68,56,66,Toxic,64.7,–,72,97.8,0.661
Cc1ccc(-c2cc(C(F)(F)F)nn2-c2ccc(S(N)(=O)=O)cc2)cc1 [CELECOXIB],6.66,54,34,47,Toxic,–,11.13,48,–,–
O=C(N/N=C/c1ccc(Cl)cc1)c1nc2c(c(=O)[nH]1)C1CCCN1C(=O)N2c1ccccc1 (stereo not drawn),–,54,32,44,Non-toxic,34.8,–,38,52.7,3.36
Nc1cc(=O)[nH]n1C(=O)c1nc2c(c(=O)[nH]1)C1CCCN1C(=O)N2c1ccccc1 (stereo not drawn),–,50,20,45,Non-toxic,70.3,–,50,106,0.517
NNC(=O)c1nc2c(c(=O)[nH]1)C1CCCN1C(=O)N2c1ccccc1 (stereo not drawn),–,56,45,50,Toxic,32.2,–,56,48.7,-0.487
O=C(N/N=C/c1ccccc1)c1nc2c(c(=O)[nH]1)C1CCCN1C(=O)N2c1ccccc1 (stereo not drawn),–,68,41,53,Toxic,57.6,–,50,87.2,3.35
CCO/C=N/NC(=O)c1nc2c(c(=O)[nH]1)C1CCCN1C(=O)N2c1ccccc1 (stereo not drawn),–,47,55,64,Non-toxic,24.9,–,55,37.7,1.44
C/C(=N\NC(=O)c1nc2c(c(=O)[nH]1)C1CCCN1C(=O)N2c1ccccc1)c1ccc(Cl)cc1 (stereo not drawn),–,43,50,51,Toxic,62.1,–,57,94,3.29
CCOC(=O)c1nc2c(c(=O)[nH]1)C1CCCN1C(=O)N2c1ccccc1 (stereo not drawn),–,71,67,68,Non-toxic,29.4,–,66,44.5,2.02
C/C(=N\NC(=O)c1nc2c(c(=O)[nH]1)C1CCCN1C(=O)N2c1ccccc1)c1ccccc1 (stereo not drawn),–,61,44,53,Toxic,67.5,–,61,102,3.28
Cc1cc(=O)n(C(=O)c2nc3c(c(=O)[nH]2)C2CCCN2C(=O)N3c2ccccc2)[nH]1 (stereo not drawn),–,57,34,57,Non-toxic,61,–,62,92.2,0.772
Cc1cc(C)n(C(=O)c2nc3c(c(=O)[nH]2)C2CCCN2C(=O)N3c2ccccc2)n1 (stereo not drawn),–,58,57,65,Non-toxic,62.1,–,67,94,1.46
O=C(N/N=C/c1ccccc1O)c1nc2c(c(=O)[nH]1)C1CCCN1C(=O)N2c1ccccc1 (stereo not drawn),–,53,34,46,Toxic,68.9,–,47,104,2.46
